FLuc inhib CS = Photinus pyralis luciferase inhibition counter-screen; AID 1006; inhibition, % at 10 µM; 1.5% of 200,000 active; ATPLite firefly luciferase biochemical luminescence, 10 min; P08659;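 active means inhibition above about 50% when tested at 10 µM, limit read from the data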
Target sequence (P08659 whole entry, looked up): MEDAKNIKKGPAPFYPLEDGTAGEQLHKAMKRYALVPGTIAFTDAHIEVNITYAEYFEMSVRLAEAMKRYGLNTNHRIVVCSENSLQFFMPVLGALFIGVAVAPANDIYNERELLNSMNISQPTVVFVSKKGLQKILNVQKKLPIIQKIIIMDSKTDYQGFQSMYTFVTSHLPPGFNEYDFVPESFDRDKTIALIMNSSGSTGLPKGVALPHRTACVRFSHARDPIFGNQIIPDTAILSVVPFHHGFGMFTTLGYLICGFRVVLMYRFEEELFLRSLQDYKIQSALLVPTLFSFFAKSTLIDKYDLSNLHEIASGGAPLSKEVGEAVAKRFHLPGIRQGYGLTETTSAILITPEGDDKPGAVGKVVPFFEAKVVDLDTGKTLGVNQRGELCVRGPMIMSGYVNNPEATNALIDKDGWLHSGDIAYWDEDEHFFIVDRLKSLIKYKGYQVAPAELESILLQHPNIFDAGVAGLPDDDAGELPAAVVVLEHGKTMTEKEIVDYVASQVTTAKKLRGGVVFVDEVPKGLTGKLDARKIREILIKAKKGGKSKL
FLuc act counter = firefly luciferase counter-screen for stimulation assays; ATPlite luciferase biochemical, luminescence, 10 min; 0 = ATP-free wells, 1 = DMSO control; activation factor at 10 µM; AID 1027; P08659; 200,000 tested, under 10 active;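 active means luciferase activation factor, scaled between plate controls, of at least 2 with compound at 10 µM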
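Assay system: Luciferase/luciferin reagent mix; Medium: PBS as buffer for the ATP substrate; Dosing: test compounds dosed from 2 mM stocks in 100% DMSO; Times: 10 min, room temperature; Signal: luminescence from luciferase reaction; Read-out: luciferase activation; Controls: No-ATP low control, compound-free enzyme-plus-ATP high control.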
PPC-1+TRAIL kill = compounds killing PPC-1 cancer cells with TRAIL present (potentiator screen, no TRAIL-free arm); PPC-1 cells + TRAIL, ATPLite viability luminescence; 0.41% of 220,000 active; cell killing (% activity), % at 4 µM or 5 µM; AID 1443;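 active means cell killing above 50% in the first pass at 4 µM, then a duplicate retest at 5 µM averaging 50% or more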;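 further: plate controls were cells with TRAIL plus DMSO for no effect and medium-only wells lacking cells for full effect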
TRAIL sens C8 = caspase-8 TRAIL sensitization; NB7+C8 cells + TRAIL, ATPlite viability luminescence; inhibition (viability loss, TRAIL sensitization), % at 10 µM; AID 624354; 1% of 360,000 active;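 active means compounds causing at least 50% loss of cell viability in the single-dose screen, relative to plate controls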
PPC-1 tox = kills PPC-1 cells; shares compounds with PPC-1+TRAIL kill; PPC-1 viability, ATPlite luminescence, overnight; cytotoxicity, % at 5 µM; 50% of 1,200 active; AID 1447;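 active means reconfirmed compounds whose average cytotoxicity reaches 50% or more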;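 further: 0% = DMSO-treated cells and 100% = wells holding medium but no cells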
The depositor's hits bear a star; / = no result shown. In the library only some 1.5% were active in any assay of this set; here they are far more common.

SMILES	FLuc inhib CS	FLuc act counter	PPC-1+TRAIL kill	TRAIL sens C8	PPC-1 tox
O=C1C(c2cc(=O)c3ccccc3[nH]2)=C(O)c2ccccc21	89*	0.1	56*	70*	53*
CCCn1nc(NC(=O)c2ccco2)c2cc3ccc(C)cc3nc21	-1	1	-1	-10	7
CCOC(=O)Cn1c(=O)oc2cc(S(=O)(=O)N3CCN(C(=O)OCC)CC3)ccc21	/	/	/	-10	/
O=C(Nc1nsc(-c2ccccc2)n1)c1cccs1	79*	0.2	25	51*	34
Cn1cc(Cl)c(C(=O)N/N=C/c2ccc(OS(=O)(=O)c3ccccc3)cc2)n1	2	1	-10	-8	/
O=C(Nc1nccs1)c1cnccn1	-5	1.1	8	-2	8
Cc1cccc(-n2ncc3c(N4CCC5(CC4)OCCO5)ncnc32)c1	/	/	-11	20	/
Cc1ccnc(NC(=O)c2ccc(OCC3CCCO3)cc2)c1 (centres undefined)	/	/	/	91*	/
CC[C@@]1(O)C(=O)OCc2c1cc1n(c2=O)Cc2cc3c(N)cccc3nc2-1	/	/	32	15	32
O=S(=O)(NCCCCCNS(=O)(=O)c1ccc(F)cc1)c1ccc(F)cc1	-6	1.1	-6	3	-8
Cc1ccn2cc(-c3ccc(Br)cc3)nc2c1	/	/	82*	86*	83*
O=C(O)c1cc(Cl)ccc1NC(=O)C1CCCO1 (centres undefined)	0	1	14	6	-10
C(=N\Nc1nc2ccccc2[nH]1)/c1c[nH]c2ccccc12	30	0.7	-17	-16	/
CN(C)CCNC(=O)Cn1nc(C(F)F)cc1C1CC1	-2	1	-8	6	-14
Cc1ccsc1/C=C1\CCc2ccccc2C1=O	92*	0.1	50	79*	/
Cc1ccc(-c2cc(C(=O)N/N=C\c3cnn(C)c3C)c3ccccc3n2)cc1C	50	0.5	53*	46	45
CC(C(=O)N1c2ccccc2Sc2ccccc21)n1nnc(-c2cccs2)n1 (centres undefined)	5	0.9	26	-1	/
COc1cc2cc3c(N)c(C(=O)NCc4ccco4)sc3nc2cc1OC	-4	1	10	9	/
O=C(C1CCCO1)N(c1cccc(Cl)c1)C1C=CS(=O)(=O)C1 (centres undefined)	-2	1	4	-6	12
Cc1ccc(C)c(C(=O)CN2C(=O)c3ccccc3S2(=O)=O)c1	-2	1	10	23	/
COCCN1CCN(Cc2nc(C3(c4ccc(C)cc4)CCCC3)no2)CC1	-8	1.1	6	-2	/
COc1ccc(/C=C/c2nc3ccccc3n2C)cc1	97*	0	93*	88*	92*
COCC(C)n1c(C)cc(C(=O)COC(=O)c2ccc(N3CCCC3=O)cc2)c1C (centres undefined)	-2	1	-8	7	3
Clc1ccc(/C=C/c2nc3ccccc3[nH]2)c(Cl)c1	96*	0	94*	87*	95*
Cc1ccc(CNc2nc3ccccc3s2)s1	90*	0.1	75*	78*	75*
SMILES	FLuc inhib CS	FLuc act counter	PPC-1+TRAIL kill	TRAIL sens C8	PPC-1 tox
CCOc1ccc(N(CC(=O)N2CCN(c3ccccc3F)CC2)S(=O)(=O)c2c(C)noc2C)cc1	/	/	/	0	/
CC(C)Cc1cc(C(=O)Nc2cccc(O)c2)no1	/	/	63*	64*	61*
Nc1ccc2nc(-c3cc(Cl)c(N)c(Cl)c3)[nH]c2c1	46	0.5	25	25	/
CC(C)(C)OC(=O)N1CCC[C@H]1C(=O)N/N=C/c1ccc2nccnc2c1	/	/	0	-11	/
O=C(COc1ccc(S(=O)(=O)NC2CCCCC2)cc1)NCC1CCCO1 (centres undefined)	-6	1.1	9	-8	2
CCc1c(C)sc(NC(=O)c2cc(CC(C)C)on2)c1C#N	-8	1.1	2	-3	-1
CCC(C)(C)N1CC(=O)N(Cc2ccccc2)C(c2ccc(OC)cc2)C1=O (centres undefined)	-5	1.1	-24	14	/
CCn1c(-c2ccc(N(C)C)cc2)nc2ccccc21	85*	0.2	60*	65*	60*
Cc1ccc(SCc2cn3ccccc3n2)cc1	/	/	23	21	/
COc1ccc(C(=O)c2coc(-c3ccccc3C(=O)O)c2C(=O)O)cc1	-3	1	7	-20	/
CCCNC(=O)c1ccc(-c2nc3ccccc3s2)s1	90*	0.1	70*	83*	77*
COc1ccccc1-c1nnc(NC(=O)CSc2nncn2C)s1	94*	0.1	77*	83*	68*
Clc1ccccc1CSc1ncccn1	-7	1.1	13	-1	17
C/C(=N\Nc1nc2ccccc2[nH]1)c1ccc(N2CCOCC2)cc1	94*	0.1	71*	73*	71*
CC(C)N(C)C1CCN(C(=O)Nc2ccc(Cl)c(Cl)c2)CC1	-3	1	1	3	3
Cc1ccc(-c2ccc(NC(=O)C3C4C=CC(C4)C3C(=O)O)cc2)o1 (centres undefined)	3	1	8	3	17
Cc1nnc2sc(-c3ccccn3)nn12	-2	1	12	-8	3
COc1ccc(/C=C/C(=O)Nc2ccccc2C(F)(F)F)cc1OC	-6	1.1	7	10	/
CCN(CC)C(=O)C1=C(C)NC(=S)NC1c1ccc(C)s1 (centres undefined)	-6	1.1	-6	4	-13
CCC(CNc1cc(OC)cc2cccnc12)NC1CCCCC1 (centres undefined)	/	/	-3	26	-16
O=C(NC1=NCCS1)c1sc2cc(Cl)cc(Cl)c2c1Cl	-7	1.1	12	1	/
C=C1C(C(=O)Nc2ccc(F)cc2)C1C(=O)Nc1ccc(F)cc1 (centres undefined)	0	1	27	0	/
COc1cccc2sc(Nc3nc(-c4ccccn4)cs3)nc12	6	0.9	26	28	30
Cc1ccc(C(=O)Nc2ncc3c(Cl)cccc3n2)cc1	94*	0.1	74*	83*	67*
Cc1cc(C(=O)CN2C(=O)c3ccccc3S2(=O)=O)c(C)n1CC1CCCO1 (centres undefined)	42	0.6	86*	83*	85*
SMILES	FLuc inhib CS	FLuc act counter	PPC-1+TRAIL kill	TRAIL sens C8	PPC-1 tox
Cc1cc(C)cc(CC2CC(=O)N(c3ccc([N+](=O)[O-])cc3)C2=O)c1 (centres undefined)	/	/	/	-15	/
O=C(Nc1ccc(N2CCCCC2)cc1)c1ccccn1	97*	0	97*	93*	96*
COc1ccc(-c2cc(C#N)nc(Cl)n2)cc1	/	/	22	21	19
COC(=O)C1=C[C@@H](C(=O)OC)[C@@H]2C3=C(C(=O)[C@]2(CC(C)C)NC(=O)c2ccccc2)[C@H](C)n2c(=O)n(-c4ccccc4)c(=O)n2[C@@H]3C1	/	/	/	-12	/
COc1cc(C(=O)NCCc2ccc(S(=O)(=O)N3CCCC3)cc2)cc(OC)c1OC	-3	1	5	-11	5
COc1cc(/C=N/NC(=O)c2cc(-c3cccs3)nc3ccccc23)ccc1O	/	/	0	6	/
O=C(O)c1ccc(/C=N/NC(=O)c2ccc3c(c2)OCCO3)cc1	/	/	/	14	/
COC(=O)c1ccc(COC(=O)c2ccc(CS(=O)(=O)c3ccc(C)cc3)cc2)cc1	-8	1.1	-6	10	/
CCc1ccn2cc(-c3cc(-c4ccccc4)no3)nc2c1	/	/	81*	90*	80*
CC1=CC(=O)c2ccccc2C1=O	-2	1	35	2	/
